From publication PMC7616001 (Journal of medicinal chemistry, 2022)

How the values were obtained:
HeLa [1] = assay: MTT assay, 72 h continuous exposure, HeLa cells; assay type: cell-based, human
Summary of the method: (§1)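 Ovarian lines grown in RPMI with 10% FBS and 1% penicillin/streptomycin; A2780Cis kept on 2 μM cisplatin 3 days each week. HeLa grown in DMEM with the same supplements. 3 × 10^3 cells/well, overnight, then serial dilutions of DMSO stocks (final DMSO ≤0.1%); cisplatin stock in PBS. 72 h continuous exposure, MTT 0.5 mg/mL 3 h, formazan in DMSO, A570 normalised to untreated. IC50 from curves; ≥3 independent experiments.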

A2780cis = assay: MTT assay, 72 h continuous exposure, cisplatin-resistant A2780Cis cells; assay type: cell-based, human
Summary of the method: as §1

HeLa [2] = assay: 24 h MTT assay, HeLa cells; assay type: cell-based, human; conditions: read-out: IC50/24h
Summary of the method: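 HeLa in DMEM with 10% FBS and 1% penicillin/streptomycin, 3 × 10^3 cells/well, grown overnight. Fresh DMSO stocks (Ru content confirmed by ICP‑MS) serially diluted in medium; final DMSO ≤0.1%. 24 h exposure, then MTT 0.5 mg/mL for 3 h. Formazan dissolved in DMSO, A570 read and normalised to untreated wells. IC50 taken from dose–response curves; ≥3 independent experiments of 3 or 6 replicates.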

HeLa [3] = assay: 72 h crystal violet; assay type: cell-based, human
Summary of the method: (§2)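 Seeding and dosing as for MTT: 3 × 10^3 cells/well, overnight, final DMSO ≤0.1%, 72 h exposure. Wells washed with PBS and fixed in 4% paraformaldehyde for 15 min. Crystal violet stained, dried, dissolved in 96% ethanol and A570 read. IC50 derived from dose–response curves.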

A2780 = assay: 72 h crystal violet; assay type: cell-based, human; conditions: read-out: IC50 (CV assay) A2780; 72 h CV assay
Summary of the method: as §2

HeLa cells [4] = assay: Trypan blue dye exclusion cell proliferation assay; assay type: cell-based, human
Summary of the method: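 HeLa seeded in 24‑well plates. Next day, some wells trypsinised, stained with trypan blue and live cells counted by hemocytometer as the 0 h value. Remaining wells left untreated or dosed at various concentrations. Viable cells counted at 24, 48, 72, 96 and 120 h and plotted against time.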

[5] = Stability in RPMI-1640 cell culture medium by UPLC; assay type: physicochemical
Summary of the method: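 Test compound incubated in RPMI‑1640 and monitored by UPLC. Run twice, each with three replicates.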

[6] = tested on: genomic DNA of HeLa cells; assay: Metalation of genomic DNA, ICP-MS; assay type: cell-based, human; conditions: 20 μM, 24 h exposure
[7] = tested on: O2•− radicals in HeLa cells; assay: Flow cytometric quantification of superoxide radicals with DHE probe; assay type: cell-based, human; conditions: 10 μM, 4 h
Summary of the method: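 HeLa seeded at 0.75 × 10^6 cells per six‑well plate well, grown overnight, then treated 4 h at 10 μM. Cells trypsinised, washed with ice‑cold PBS and spun at 1200 rpm, 5 min, 4 °C. Probe‑stained cells analysed by flow cytometry, approximately 20,000 cells per sample.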

ΔΨm of HeLa cells = assay: JC-1 mitochondrial membrane potential assay, flow cytometry; assay type: cell-based, human; conditions: 24 h, even at 1/4 × IC50/24h (10 μM)
[8] = tested on: mitochondria of HeLa cells; assay: Mitochondrial morphology, confocal imaging of mito-GFP HeLa cells; assay type: cell-based, human; conditions: 1/2 × IC50/24h (20 μM)
HeLa cells [9] = assay: Annexin-V/PI dual staining flow cytometry; assay type: cell-based, human; conditions: 24 h
[10] = tested on: IRE1α, ATF6, p-elF2α, unfolded proteins in HeLa cells; assay: Western blot of polyubiquitinated proteins and ER-stress marker proteins; assay type: cell-based, human; conditions: 24 h
Summary of the method: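 HeLa cells, about 2 × 10^6 at 80–90% confluency, were treated for 24 h with test compound at 10, 20 or 40 μM, with celastrol as positive control. RIPA lysates with protease inhibitors were heated in Laemmli buffer (90 °C, 10 min), resolved on 10/12% SDS-PAGE and transferred to PVDF. Membranes were blocked in 2% milk and probed overnight at 4 °C with primary antibodies (1:1000), then with HRP secondary antibodies.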

[11] = tested on: PARP, p53, cleaved caspase 3 in HeLa cells; assay: Western blot of apoptosis-related marker proteins; assay type: cell-based, human; conditions: 24 h
Summary of the method: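 ~2 million HeLa per 60 mm dish, grown to 80–90% confluency, treated 24 h at 10, 20 or 40 μM. Lysed in RIPA buffer with protease inhibitors. Membranes blocked with 2% skim milk in 0.1% Tween 20 for 30 min. Primary antibody 1:1000 overnight at 4 °C; HRP secondary antibody.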

[12] = tested on: LC3-II/LC3-I in HeLa cells; assay: Western blot of autophagy marker proteins; assay type: cell-based, human; conditions: 24 h
Summary of the method: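 ~2 million HeLa per 60 mm dish, grown to 80–90% confluency, then treated 24 h. Lysed in RIPA buffer with protease inhibitors. Membranes blocked with 2% skim milk in 0.1% Tween 20 for 30 min. Primary antibody 1:1000 overnight at 4 °C; HRP secondary antibody; LC3 forms detected.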

[13] = tested on: RIP1 and RIP3 in HeLa cells; assay: Western blot of necroptosis marker proteins; assay type: cell-based, human; conditions: 24 h
Summary of the method: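 Western blot for RIP1/RIP3: about 2 × 10^6 HeLa cells at 80–90% confluency were given test compound (10, 20, 40 μM) for 24 h, with shikonin as a reference necroptosis inducer. Cells were lysed in RIPA with protease inhibitors and run on 10/12% SDS-PAGE, then transferred to PVDF. Membranes were blocked in 2% milk, probed with primary antibody (1:1000, overnight, 4 °C), then with HRP secondary antibody (0.75:1000).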

ER of HeLa cells = assay: ER imaging of ER-RFP-labeled HeLa cells; assay type: cell-based, human
Summary of the method: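 HeLa cells transduced with a CellLight ER-RFP BacMam 2.0 construct, replated on glass-bottom dishes overnight, then treated with test compound (20 or 40 μM) for 8 h or 24 h. A platinum–ferrocene complex (40 μM) served as positive control. After PBS washes, confocal images were taken in phenol red-free medium (ex 543 nm, em 584–655 nm) at constant exposure.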

Structure (SMILES): Cc1ccc(C(C)C)cc1.O=C(C=C([O-])C(F)(F)F)[c-]1cccc1.[Cl-].[Fe+2].[Ru+2].c1cc[cH-]c1 [Compound 1, [(η^6-p-cymene)Ru(1,1,1-trifluoro-4-oxo-4-ferrocenyl-but-2-en-2-olate)Cl]]
- fold higher potency compared to oxaliplatin (HeLa [1]; HeLa cells, 72 h MTT): 1.6 fold
- IC50 (HeLa [1]; read-out: IC50 HeLa, 72 h continuous exposure, MTT assay): 1.3 ± 0.3 µM
- RF (A2780) (A2780cis; RF = IC50 in A2780Cis/IC50 in A2780): 1.2
- IC50 (A2780cis; read-out: IC50 A2780cis, 72 h continuous exposure, MTT assay): 3.1 ± 0.1 µM
- IC50 (HeLa [2]): 38 ± 3 µM
- IC50 from CV assay compared to IC50 from MTT assay (HeLa [3]; HeLa and A2780, 72 h): ~ 3 fold
- IC50 (HeLa [3]; read-out: IC50 (CV assay) HeLa, 72 h CV assay): 4.4 ± 1.7 µM
- IC50 (A2780): 7.2 ± 0.3 µM
- effect on number of viable cells (HeLa cells [4]; 5 and 10 μM): time-dependent antiproliferative effect
- effect on number of viable cells (HeLa cells [4]; 20 and 40 μM): exerted antitumor activity by killing cells
- intact compound remaining in RPMI-1640 with 10% FBS ([5]; after 24 h): ~45%
- intact compound remaining in RPMI-1640 with 10% FBS ([5]; after 72 h): ~7%
- decomposition in RPMI-1640 with 10% FBS ([5]; up to 8 h, 37 °C, UPLC): < 20%
- metalation of genomic DNA [6]: comparable with that of the classical DNA-targeted Pt drug cisplatin
- level of O2•− radicals relative to untreated control [7]: ~ 19 fold
- effect on ΔΨm (JC-1 red/green) (ΔΨm of HeLa cells): dramatic decrease in ΔΨm
- mitochondrial morphology [8]: rounded and punctate
- AV^−/PI^+ cells (necrosis) (HeLa cells [9]; 10 μM): 9%
- AV^−/PI^+ cells (necrosis) (HeLa cells [9]; 20 μM): 15.4%
- unfolded (polyubiquitinated) proteins ([10]; 10-40 μM): dose-dependent upregulation of unfolded proteins
- IRE1α and ATF6 levels [10]: significant upregulation of both IRE1α and ATF6
- p-elF2α level (PERK arm) [10]: did not increase the level of the downstream protein p-elF2α
- apoptosis markers (PARP cleavage, p53, cleaved caspase 3) ([11]; cisplatin 10 μM, 1 at 1/4 × IC50 to IC50): none of these apoptosis markers were upregulated
- PARP level ([11]; western blot): significant upregulation of PARP
- ratio of LC3-II/LC3-I [12]: no increase in the ratio of LC3-II/LC3-I
- expression level of RIP1 and RIP3 [13]: increased the expression level of RIP1 and RIP3
- ER dilation and vacuole formation (ER of HeLa cells): ER dilation and/or vacuole formation were not observed
